Laboratory results taken from ChEMBL document CHEMBL2331336, “Discovery and structure-activity relationship of 1,3-cyclohexyl amide derivatives as novel mGluR5 negative allosteric modulators” (Bioorg Med Chem Lett, 2013).
In brackets after ≈: the same amount, converted by molar mass.

Columns and labels:
[1] = target: T1, Metabotropic glutamate receptor 5 (Homo sapiens, UniProt P41594); assay: Antagonist activity at human mGluR5 expressed in HEK293 cells assessed as inhibition of Ca2+ mobilization by FLIPR assay; format: functional, cell-based
[2] = target: T1, Metabotropic glutamate receptor 5; assay: Displacement of [3H]-ABP688 from human mGluR5 expressed in HEK293 cells after 60 mins by scintillation counting; format: cell-based
Liver microsomes [3] = assay: Intrinsic clearance in human liver microsomes; format: ADME, Microsome; design: unit not given here
[4] = Plasma protein binding in human; format: ADME, cell-free; details: read-out: PPB (converted)
[5] = target: T2, Metabotropic glutamate receptor 1 (Rattus norvegicus, UniProt P23385); assay: Antagonist activity at rat mGluR1 expressed in HEK293 cells assessed as inhibition of Ca2+ mobilization by FLIPR assay; format: functional, cell-based
How it was run: (§1)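 Rat mGluR1 stably in HEK293 cells (1.5% calf serum medium), seeded 24 h earlier, Fluo-4 loaded 1 h at 37 °C in HBSS/HEPES pH 7.4 with probenecid. Curves fitted with Hill equation.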

[6] = Kinetic solubility of the compound in potassium phosphate buffer after 4 hrs; format: physicochemical; details: read-out: Kinetic_solubility
How it was run: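 Kinetic solubility: compound from 10 mM DMSO stock diluted into 25 mM potassium phosphate buffer and shaken 4 h. Supernatant analyzed by UPLC with PDA detection at 254 nm.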

[7] = Partition co-efficient, log D at pH 7.4 of the compound by shake flask method; format: physicochemical; details: buffer
[8] = target: T2, Metabotropic glutamate receptor 1; assay: Agonist activity at rat mGluR1 expressed in HEK293 cells assessed as Ca2+ mobilization by FLIPR assay; format: functional, cell-based; how it was run: as §1
Liver microsomes [9] = assay: Intrinsic clearance in rat liver microsomes; format: ADME, Microsome
[10] = Tmax in Sprague-Dawley rat at 1 mg/kg, iv or 2 mg/kg, po; format: ADME, organism-based; details: in vivo
How it was run: (§2)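 Sprague-Dawley rats (n = 2) dosed in a cross-over design with a 24 h washout: 1 mg/kg IV and 2 mg/kg PO in 20% hydroxypropyl-β-cyclodextrin in water. Rat hepatic blood flow was taken as 20 mL/min.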

[11] = Volume of distribution at steady state in Sprague-Dawley rat at 1 mg/kg, iv or 2 mg/kg, po; format: ADME, organism-based; details: in vivo, read-out: Vdss; how it was run: as §2
Rattus norvegicus [12] = assay: AUC ( 0 to infinity) in Sprague-Dawley rat at 2 mg/kg, po; format: ADME, organism-based, Plasma; design: dose 2 mg/kg, route oral, time infinity; details: in vivo
How it was run: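 Sprague-Dawley rats (n = 2), cross-over design with 24 h washout between routes; 2 mg/kg oral in 20% hydroxypropyl-β-cyclodextrin in water; plasma AUC0-inf derived from concentration–time profile.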

[13] = Plasma concentration in CD-1 mouse at 10 mg/kg, sc at 1 hr; format: ADME, organism-based; design: dose 10 mg/kg, route subcutaneous
How it was run: (§3)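 CD-1 mice (n = 2), 10 mg/kg SC in 20% hydroxypropyl-β-cyclodextrin in water. Brain and plasma sampled at 1 h; averages reported. Quantification limits were 2 ng/g for brain and 2 ng/mL for plasma. Kupp is the ratio of unbound brain to unbound plasma concentration.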

[14] = Drug uptake in CD-1 mouse brain at 10 mg/kg, sc at 1 hr; format: ADME, organism-based; design: dose 10 mg/kg, route subcutaneous; details: read-out: Drug uptake; how it was run: as §3
Plasma [15] = assay: Fraction unbound in mouse plasma; format: ADME, cell-free
Liver = assay: Intrinsic clearance in mouse liver microsomes; format: ADME, Microsome
Rattus norvegicus [16] = assay: Bioavailability in Sprague-Dawley rat at 1 mg/kg, iv or 2 mg/kg, po; format: ADME, organism-based; details: in vivo; how it was run: as §2
Rattus norvegicus [17] = assay: Plasma clearance in Sprague-Dawley rat at 1 mg/kg, iv or 2 mg/kg, po relative to hepatic blood flow; format: ADME, organism-based; details: in vivo; how it was run: as §2
[18] = Ratio of fraction unbound in brain to plasma of CD-1 mouse brain at 10 mg/kg, sc at 1 hr; format: ADME, organism-based; design: dose 10 mg/kg, route subcutaneous; details: in vivo; how it was run: as §3
[19] = Fraction unbound in mouse brain; format: ADME, tissue-based
[20] = Cmax in Sprague-Dawley rat at 1 mg/kg, iv or 2 mg/kg, po; format: ADME, organism-based; details: in vivo; how it was run: as §2
[21] = Half life in Sprague-Dawley rat at 1 mg/kg, iv or 2 mg/kg, po; format: ADME, organism-based; details: in vivo; how it was run: as §2
Rattus norvegicus [22] = assay: AUC ( 0 to infinity) in Sprague-Dawley rat at 1 mg/kg, iv; format: ADME, organism-based, Plasma; design: time infinity, dose 1 mg/kg, route intravenous; details: in vivo
How it was run: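 Sprague-Dawley rats (n = 2), cross-over design with 24 h washout between routes; 1 mg/kg iv in 20% hydroxypropyl-β-cyclodextrin in water; plasma AUC0-inf derived from concentration–time profile.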

[23] = Ratio of drug uptake in brain to plasma of CD-1 mouse at 10 mg/kg, sc at 1 hr; format: ADME, organism-based; design: dose 10 mg/kg, route subcutaneous; details: read-out: BPR; how it was run: as §3
[24] = Fraction unbound in rat brain; format: ADME, tissue-based
[25] = Plasma clearance in Sprague-Dawley rat at 1 mg/kg, iv or 2 mg/kg, po; format: ADME, organism-based; how it was run: as §2
Plasma [26] = assay: Fraction unbound in rat plasma; format: ADME, cell-free

T1 sequence (P41594 whole entry): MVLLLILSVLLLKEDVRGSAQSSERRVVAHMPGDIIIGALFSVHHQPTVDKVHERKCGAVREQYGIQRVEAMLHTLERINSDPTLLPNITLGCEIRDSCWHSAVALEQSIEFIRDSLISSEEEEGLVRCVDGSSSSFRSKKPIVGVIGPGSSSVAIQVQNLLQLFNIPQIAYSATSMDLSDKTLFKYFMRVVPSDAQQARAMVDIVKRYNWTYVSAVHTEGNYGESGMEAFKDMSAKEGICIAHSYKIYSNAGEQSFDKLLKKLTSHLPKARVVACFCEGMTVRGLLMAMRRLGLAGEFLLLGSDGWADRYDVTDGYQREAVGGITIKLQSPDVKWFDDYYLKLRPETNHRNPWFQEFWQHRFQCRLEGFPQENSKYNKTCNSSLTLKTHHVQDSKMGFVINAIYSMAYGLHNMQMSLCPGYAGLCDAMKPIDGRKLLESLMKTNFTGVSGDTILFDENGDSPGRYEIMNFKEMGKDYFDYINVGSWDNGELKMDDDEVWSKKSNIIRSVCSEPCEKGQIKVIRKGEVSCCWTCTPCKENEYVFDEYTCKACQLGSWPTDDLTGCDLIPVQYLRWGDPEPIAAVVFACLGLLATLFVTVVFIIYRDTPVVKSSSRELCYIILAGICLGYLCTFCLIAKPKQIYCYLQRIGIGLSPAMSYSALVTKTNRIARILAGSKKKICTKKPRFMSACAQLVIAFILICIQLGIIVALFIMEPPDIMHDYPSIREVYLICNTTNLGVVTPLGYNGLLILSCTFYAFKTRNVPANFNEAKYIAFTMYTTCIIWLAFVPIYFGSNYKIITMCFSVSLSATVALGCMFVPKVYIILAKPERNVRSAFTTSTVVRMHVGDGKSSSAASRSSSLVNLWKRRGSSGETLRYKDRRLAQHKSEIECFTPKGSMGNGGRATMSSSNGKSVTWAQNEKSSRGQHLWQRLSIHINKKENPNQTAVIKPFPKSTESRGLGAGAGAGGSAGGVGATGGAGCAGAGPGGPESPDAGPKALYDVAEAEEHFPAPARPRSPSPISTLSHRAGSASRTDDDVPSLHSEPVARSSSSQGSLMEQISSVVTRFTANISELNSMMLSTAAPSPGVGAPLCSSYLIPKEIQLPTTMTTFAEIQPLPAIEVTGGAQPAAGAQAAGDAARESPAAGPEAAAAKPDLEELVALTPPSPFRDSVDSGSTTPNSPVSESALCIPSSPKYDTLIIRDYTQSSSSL
T2 sequence (P23385 whole entry): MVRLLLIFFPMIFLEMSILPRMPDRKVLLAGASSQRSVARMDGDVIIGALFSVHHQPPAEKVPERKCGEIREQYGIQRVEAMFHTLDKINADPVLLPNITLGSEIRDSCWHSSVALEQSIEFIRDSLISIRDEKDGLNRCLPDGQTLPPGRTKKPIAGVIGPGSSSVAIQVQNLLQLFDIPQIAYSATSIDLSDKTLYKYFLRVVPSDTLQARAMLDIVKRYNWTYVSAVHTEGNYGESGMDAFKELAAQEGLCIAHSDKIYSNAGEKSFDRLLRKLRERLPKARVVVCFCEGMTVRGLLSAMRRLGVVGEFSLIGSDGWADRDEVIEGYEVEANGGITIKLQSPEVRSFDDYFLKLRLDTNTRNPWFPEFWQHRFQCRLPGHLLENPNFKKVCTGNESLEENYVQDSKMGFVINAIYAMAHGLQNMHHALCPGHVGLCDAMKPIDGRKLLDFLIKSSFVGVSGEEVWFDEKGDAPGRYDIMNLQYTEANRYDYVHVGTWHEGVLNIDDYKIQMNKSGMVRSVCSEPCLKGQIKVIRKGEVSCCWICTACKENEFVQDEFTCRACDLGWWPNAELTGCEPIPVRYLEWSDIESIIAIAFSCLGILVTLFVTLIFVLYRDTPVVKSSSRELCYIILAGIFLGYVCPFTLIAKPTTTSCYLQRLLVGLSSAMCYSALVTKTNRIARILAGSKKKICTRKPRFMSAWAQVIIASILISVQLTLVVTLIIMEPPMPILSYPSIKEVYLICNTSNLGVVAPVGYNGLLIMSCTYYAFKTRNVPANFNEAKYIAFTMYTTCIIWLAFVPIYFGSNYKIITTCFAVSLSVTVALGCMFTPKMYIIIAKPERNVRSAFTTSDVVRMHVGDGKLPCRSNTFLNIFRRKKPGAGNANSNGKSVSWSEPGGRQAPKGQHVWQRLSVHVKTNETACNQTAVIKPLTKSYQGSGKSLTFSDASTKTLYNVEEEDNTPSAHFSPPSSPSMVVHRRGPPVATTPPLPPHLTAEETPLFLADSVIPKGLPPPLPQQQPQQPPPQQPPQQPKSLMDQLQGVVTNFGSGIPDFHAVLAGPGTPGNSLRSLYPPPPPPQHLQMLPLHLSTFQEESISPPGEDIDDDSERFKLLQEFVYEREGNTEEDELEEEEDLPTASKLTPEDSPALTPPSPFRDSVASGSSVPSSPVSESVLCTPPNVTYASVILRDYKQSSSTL

N#Cc1cccnc1C(=O)NC1CCCC(NC(=O)c2cccc(Cl)c2)C1 (mixture of isomers)
IC50 [1]: 0.671 µM
Ki [2]: 1.25 µM

O=C(N[C@@H]1CCC[C@@H](NC(=O)c2cccc(Cl)c2)C1)c1cccc(F)c1
Intrinsic clearance (Liver microsomes [3]): 0.8
fraction unbound [4]: 0.039
IC50 [5]: 2.1 µM
IC50 [1]: 0.059 µM
solubility kinetic at 4 h [6]: 5.4 µM (≈ 2.02 µg/mL)
Ki [2]: 0.211 µM
logD [7]: > 5
EC50 [8]: > 10 µM
Intrinsic clearance (Liver microsomes [9]): 9.4 mL/min

CN(C(=O)c1cccc(Cl)c1)C1CCCC(N(C)C(=O)c2cccc(Cl)c2)C1 (stereo not drawn)
IC50 [1]: > 10 µM

O=C(NC1CCCC2(CN=C(c3cccc(Cl)c3)O2)C1)c1ccncc1 (mixture of isomers)
IC50 [1]: > 10 µM

O=C(N[C@H]1CCC[C@H](NC(=O)c2ncccn2)C1)c1cccc(Cl)c1 (relative stereo)
IC50 [1]: 0.425 µM
Ki [2]: 3.79 µM

COc1cccc(C(=O)N[C@H]2CCC[C@H](NC(=O)c3cccc(Cl)c3)C2)c1 (relative stereo)
IC50 [1]: 0.789 µM

CN(C)c1cccc(C(=O)N[C@H]2CCC[C@H](NC(=O)c3cccc(Cl)c3)C2)c1 (relative stereo)
IC50 [1]: > 10 µM

O=C(N[C@@H]1CCC[C@@H](NC(=O)c2ccccn2)C1)c1cccc(Cl)c1
Intrinsic clearance (Liver microsomes [3]): 1.1
Tmax [10]: 2 h
Vd [11]: 3.4 L/kg
AUC (Rattus norvegicus [12]): 530 ng·h/mL
fraction unbound [4]: 0.065
concentration at 1 h [13]: 500 nM
concentration at 1 h [14]: 170 nM
Cp(f) (Plasma [15]): 11%
IC50 [5]: > 10 µM
Intrinsic clearance (Liver): 9 mL/min
bioavailability (Rattus norvegicus [16]): 80%
IC50 [1]: 0.062 µM
CL (Rattus norvegicus [17]): 85%
solubility kinetic at 4 h [6]: 240 µM (≈ 85.9 µg/mL)
Ratio [18]: 0.67
fraction unbound [19]: 0.22
Cmax [20]: 220 ng/mL
half-life [21]: 0.6 h
AUC (Rattus norvegicus [22]): 260 ng·h/mL
Ki [2]: 0.205 µM
Kp at 1 h [23]: 0.34
fraction unbound [24]: 0.13
clearance [25]: 68.3 mL/min/kg
logD [7]: 3.2
Cp(f) (Plasma [26]): 14%
EC50 [8]: > 10 µM
Intrinsic clearance (Liver microsomes [9]): 41 mL/min

O=C(N[C@H]1CCC[C@H](NC(=O)c2cccc(Cl)c2)C1)c1ccccc1 (relative stereo)
IC50 [1]: 0.228 µM
Ki [2]: 0.672 µM

COc1ccc(C(=O)N[C@H]2CCC[C@H](NC(=O)c3cccc(Cl)c3)C2)cc1 (relative stereo)
IC50 [1]: 0.266 µM
Ki [2]: 0.674 µM

O=C(NC1CCCC(NC(=O)c2cccc(Cl)c2)C1)c1cccc(F)c1 (racemic)
IC50 [1]: 0.086 µM
Ki [2]: 0.32 µM

O=C(N[C@H]1CCC[C@H](NC(=O)c2cccc(Cl)c2)C1)c1cccc(F)c1
IC50 [1]: 9.6 µM

O=C(N[C@H]1CCC[C@H](C(=O)Nc2cccc(Cl)c2)C1)c1ccccn1
IC50 [1]: 0.468 µM

Cc1cccc(C(=O)N[C@@H]2CCC[C@@]3(CN=C(c4cccc(Cl)c4)O3)C2)n1
IC50 [1]: 5.23 µM

N#Cc1cccc(C(=O)NC2CCCC(NC(=O)c3ccccn3)C2)c1 (racemic)
IC50 [1]: 0.531 µM
Ki [2]: 1.54 µM

O=C(N[C@H]1CCC[C@H](NC(=O)c2ccccn2)C1)c1ccccn1
IC50 [1]: 1.15 µM

CN(C)c1ccc(C(=O)N[C@H]2CCC[C@H](NC(=O)c3cccc(Cl)c3)C2)cc1
IC50 [1]: 0.473 µM

O=C(NC1CCCC(NC(=O)c2cccc(Cl)c2)C1)c1cccc(Cl)c1 (mixture of isomers)
IC50 [1]: 0.139 µM

O=C(N[C@H]1CCC[C@H](NC(=O)c2cccc(F)c2)C1)c1cccc(F)c1
IC50 [1]: 0.593 µM

O=C(N[C@@H]1CCC[C@@]2(CN=C(c3cccc(Cl)c3)O2)C1)c1ccccn1
IC50 [1]: 2.91 µM

O=C(N[C@@H]1CCC[C@H](NC(=O)c2ccccn2)C1)c1cccc(Cl)c1 (relative stereo)
IC50 [1]: 1.51 µM

O=C(NC1CCCC(NC(=O)c2ccccn2)C1)c1cccc(Cl)c1 (racemic)
IC50 [1]: 0.314 µM

O=C(N[C@H]1CCC[C@H](NC(=O)c2ccccn2)C1)c1cccc(Cl)c1
IC50 [1]: > 10 µM
